ChEMBL document CHEMBL1142073, “Synergistic activity of R207910 combined with pyrazinamide against murine tuberculosis” (2007)
Active and inactive are the calls of the source. The rule behind the calls is not given here.

Experiments:
[1] = system: Mycobacterium tuberculosis; assay: Reduction of lung lesions in Mycobacterium tuberculosis H37Rv infected Swiss mouse at 25 mg/kg, po for 5 days/week after 1 month; format: functional, organism-based; set-up: dose 25 mg/kg
[2] = system: Mycobacterium tuberculosis; assay: Reduction of bacterial counts in Mycobacterium tuberculosis H37Rv infected Swiss mouse lung at 25 mg/kg, po for 5 days/week after 1 month; format: functional
Procedure, shortened: (§1)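 Female 4-week-old Swiss mice were infected in the tail vein with about 2 10 6 CFU of H37Rv, grown in Dubos broth for 7 days at 37 C. Gavage started 2 weeks post-infection, 5 days/week, with rifampin given 1 h before other drugs. Lung homogenates were plated for CFU; some groups had both lungs cultured undiluted. Mann-Whitney U test.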

[3] = system: Mycobacterium tuberculosis; assay: Reduction of bacterial counts in Mycobacterium tuberculosis H37Rv infected Swiss mouse lung at 25 mg/kg, po for 5 days/week after 2 months; format: functional; procedure, shortened: as §1
[4] = system: Mycobacterium tuberculosis; assay: Reduction of lung lesions in Mycobacterium tuberculosis H37Rv infected Swiss mouse at 25 mg/kg, po for 5 days/week after 2 months; format: functional, organism-based; set-up: dose 25 mg/kg
[5] = system: Mycobacterium tuberculosis; assay: Reduction of bacterial counts in Mycobacterium tuberculosis H37Rv infected Swiss mouse lung at 100 mg/kg, po for 5 days/week after 2 months; format: functional; procedure, shortened: as §1
[6] = system: Mycobacterium tuberculosis; assay: Reduction of lung lesions in Mycobacterium tuberculosis H37Rv infected Swiss mouse at 100 mg/kg, po for 5 days/week after 2 months; format: functional, organism-based; set-up: dose 100 mg/kg
[7] = system: Mycobacterium tuberculosis; assay: Reduction of bacterial counts in Mycobacterium tuberculosis H37Rv infected Swiss mouse lung at 100 mg/kg, po for 5 days/week after 1 month; format: functional; procedure, shortened: as §1
[8] = system: Mycobacterium tuberculosis; assay: Reduction of bacterial counts in Mycobacterium tuberculosis H37Rv infected Swiss mouse lung at 150 mg/kg, po for 5 days/week after 1 month; format: functional; procedure, shortened: as §1
[9] = system: Mycobacterium tuberculosis; assay: Reduction of bacterial counts in Mycobacterium tuberculosis H37Rv infected Swiss mouse lung at 150 mg/kg, po for 5 days/week after 2 months; format: functional; procedure, shortened: as §1
[10] = system: Mycobacterium tuberculosis; assay: Reduction of lung lesions in Mycobacterium tuberculosis H37Rv infected Swiss mouse at 150 mg/kg, po for 5 days/week after 2 months; format: functional, organism-based; set-up: dose 150 mg/kg
[11] = system: Mycobacterium tuberculosis; assay: Reduction of bacterial counts in Mycobacterium tuberculosis H37Rv infected Swiss mouse lung at 10 mg/kg, po for 5 days/week after 1 month; format: functional; procedure, shortened: as §1
[12] = system: Mycobacterium tuberculosis; assay: Reduction of bacterial counts in Mycobacterium tuberculosis H37Rv infected Swiss mouse lung at 10 mg/kg, po for 5 days/week after 2 months; format: functional; procedure, shortened: as §1
[13] = system: Mycobacterium tuberculosis; assay: Reduction of lung lesions in Mycobacterium tuberculosis H37Rv infected Swiss mouse at 10 mg/kg, po for 5 days/week after 2 months; format: functional, organism-based; set-up: dose 10 mg/kg

With `COc1nc2ccc(Br)cc2cc1[C@@H](c1ccccc1)[C@@](O)(CCN(C)C)c1cccc2ccccc12` [BEDAQUILINE] the Activity [1] was “Active”, the Log10 cfu [2] was 4.1 and the Log10 cfu [3] was 2.3. For the same molecule, the Activity [4] was “Active”.
`NNC(=O)c1ccncc1` [ISONIAZID] was tested, and the Log10 cfu [2] was 4.9, the Log10 cfu [3] was 4.7 and the Activity [4] was “Active”.
In the case of `COc1c(N2C[C@@H]3CCCN[C@@H]3C2)c(F)cc2c(=O)c(C(=O)O)cn(C3CC3)c12` [MOXIFLOXACIN], the Log10 cfu [5] is reported as 4.3, the Activity [6] is reported as “Active” and the Log10 cfu [7] is reported as 5.5.
`NC(=O)c1cnccn1` [PYRAZINAMIDE] was tested, and the Log10 cfu [8] was 6.2, the Log10 cfu [9] was 6.4 and the Activity [10] was “inactive”.
For `CO[C@H]1/C=C/O[C@@]2(C)Oc3c(C)c(O)c4c(O)c(c(/C=N/N5CCN(C)CC5)c(O)c4c3C2=O)NC(=O)/C(C)=C\C=C\[C@H](C)[C@H](O)[C@@H](C)[C@@H](O)[C@@H](C)[C@H](OC(C)=O)[C@@H]1C` [RIFAMPIN], the Log10 cfu [11] was 6, the Log10 cfu [12] was 4.1 and the Activity [13] was “Active”.
